Compounds with a hit are over-represented: about 2.3% of the library has one in this group of screens.
TRPC4 inh – inhibitors of mouse TRPC4 channel, primary screen, Fluo4 calcium, HEK293 TRPC4beta/mu-opioid cells | DAMGO-evoked Fluo4 calcium flux; active compounds read low | 300,000 compounds, 0.39% hits | B-score at 10 µM;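 active = B-score over 3 SD under the library average, no early fluorescence shift, positive overall ratio signal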
Target sequence (Q9QUQ5 whole entry, looked up): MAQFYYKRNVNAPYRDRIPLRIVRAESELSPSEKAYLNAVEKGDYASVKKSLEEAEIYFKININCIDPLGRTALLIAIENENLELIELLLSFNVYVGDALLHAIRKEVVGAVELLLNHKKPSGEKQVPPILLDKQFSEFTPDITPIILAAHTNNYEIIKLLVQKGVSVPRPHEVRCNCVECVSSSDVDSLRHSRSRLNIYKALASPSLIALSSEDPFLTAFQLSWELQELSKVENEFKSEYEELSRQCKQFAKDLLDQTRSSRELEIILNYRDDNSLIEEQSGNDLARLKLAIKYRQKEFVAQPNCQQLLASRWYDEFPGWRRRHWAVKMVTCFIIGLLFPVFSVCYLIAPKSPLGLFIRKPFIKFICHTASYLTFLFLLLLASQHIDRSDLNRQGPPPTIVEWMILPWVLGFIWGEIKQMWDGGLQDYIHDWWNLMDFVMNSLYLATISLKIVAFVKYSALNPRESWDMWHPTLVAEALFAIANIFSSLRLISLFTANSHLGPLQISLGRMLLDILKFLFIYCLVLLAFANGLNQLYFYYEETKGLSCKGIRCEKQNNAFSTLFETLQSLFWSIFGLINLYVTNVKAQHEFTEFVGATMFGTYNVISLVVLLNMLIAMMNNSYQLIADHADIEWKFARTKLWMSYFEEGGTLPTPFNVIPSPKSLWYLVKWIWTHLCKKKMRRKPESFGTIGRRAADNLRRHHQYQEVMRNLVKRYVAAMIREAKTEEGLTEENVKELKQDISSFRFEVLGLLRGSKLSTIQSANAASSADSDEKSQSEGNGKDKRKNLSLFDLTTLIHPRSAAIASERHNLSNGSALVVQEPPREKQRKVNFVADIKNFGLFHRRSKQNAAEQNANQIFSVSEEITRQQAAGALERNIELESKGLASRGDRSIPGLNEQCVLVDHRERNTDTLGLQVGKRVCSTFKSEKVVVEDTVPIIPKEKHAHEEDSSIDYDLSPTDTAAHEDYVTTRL
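Material: HEK293 cells with stable TRPC4beta plus mu-opioid receptor expression; probe or stimulus: DAMGO in two steps, submaximal then maximal; technique: Fluo4 calcium fluorescence by kinetic imaging, 5 s 1 Hz baseline; measure: integrated fluorescence ratio relative to baseline, converted to per-well B score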
TRPC6 activator – mouse TRPC6 channel activators, primary screen, cell-based, HEK293, membrane potential dye; 310,000 compounds, 0.13% hits; HEK293-TRPC6 membrane potential dye fluorescence; active compounds read high; Short transient receptor potential channel 6 (Mus musculus), Q61143; B-score at 10 µM; AID 2550, 2010;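 active = B-score of the integrated fluorescence ratio above library mean plus 3 SD, and starting fluorescence ratio within library mean plus 5 SD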;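 also: higher score means more depolarization so channel activation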
TRPC6 inhibitor – mouse TRPC6 channel inhibitors, primary screen, cell-based, HEK293, membrane potential dye; Short transient receptor potential channel 6 (Mus musculus), Q61143; ACh-evoked depolarization; active compounds read low; B-score at 10 µM; 310,000 compounds, 1.1% hits; AID 2553, 2010;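 active = B-score under library mean minus 3 SD, initial fluorescence not abnormally high, positive integrated signal ratio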;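 also: B-score derived from integrated fluorescence ratio over the kinetic read; more negative B-score means stronger inhibition of depolarization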
TRPC4 PAM – positive allosteric modulators of TRPC4, primary screen, cell-based, mouse TRPC4beta, HEK293 mu-opioid, Fluo-4 calcium. DAMGO EC20, Fluo-4 Ca2+ flux; active compounds read high. B-score at 10 µM. 310,000 compounds, 0.42% hits. Short transient receptor potential channel 4 (Mus musculus), Q9QUQ5;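 active = B-score of calcium response area above 5 SD of library B-scores, with initial fluorescence ratio within 5 SD of library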;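 also: B-score of integrated fluorescence ratio over time as area under calcium response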
TRPC4 act – activators of mouse TRPC4 channel, primary screen, Fluo4 calcium, HEK293 TRPC4beta/mu-opioid cells | Short transient receptor potential channel 4 (Mus musculus), Q9QUQ5 | Fluo4 calcium fluorescence; active compounds read high | B-score at 10 µM | 310,000 compounds, 0.49% hits;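 active = B-score above 5 SD of library B-scores, and initial fluorescence ratio not above library mean plus 5 SD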;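 also: positive B-score marks a calcium rise read as TRPC4 activation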
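Assay system: HEK293 stable line with TRPC4beta plus mu-opioid receptor; schedule: 45 min room-temperature Fluo4 loading, 110 s read; technique: kinetic Fluo4 calcium fluorescence; evaluation: integrated baseline-normalised fluorescence ratio, converted to per-well B score; controls: buffer (low) and maximal DAMGO (high)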
* marks the source's active call; other numbers are inactive results.

What do the screens show for `O=C(/C=C/c1ccccc1)N(c1ccccn1)C1CCCCC1`?
TRPC4 inh: inactive; TRPC6 activator: inactive; TRPC6 inhibitor: inactive; TRPC4 PAM: inactive; TRPC4 act: inactive

How did O=C(N[C@@H](Cc1ccccc1)C(=O)NCc1ccc(F)cc1)C1CCNCC1 do in these assays?
TRPC4 inh: inactive; TRPC6 activator: inactive; TRPC6 inhibitor: inactive; TRPC4 PAM: inactive; TRPC4 act: inactive

What do the screens show for `CC(=O)c1ccc(OCC(O)CN2CCN(Cc3ccccc3)CC2)cc1` (stereo not given)?
TRPC4 inh: inactive; TRPC6 activator: inactive; TRPC6 inhibitor: inactive; TRPC4 PAM: inactive; TRPC4 act: inactive

What do the screens show for `Cc1cc(NC(=O)CSc2nc(-c3ccccc3)c(C#N)c(=O)[nH]2)no1`?
TRPC4 inh: inactive; TRPC6 activator: inactive; TRPC6 inhibitor: inactive; TRPC4 PAM: inactive; TRPC4 act: inactive

How did COc1ccc(NC(=O)c2c[nH]n3c(=O)cc(C4CCN(C(=O)OC(C)(C)C)CC4)nc23)cc1Cl do in these assays?
TRPC4 inh: -7*; TRPC6 activator: inactive; TRPC6 inhibitor: inactive; TRPC4 PAM: inactive; TRPC4 act: inactive

What do the screens show for `O=C1C=CC(=O)N1c1ccc(Sc2ccc([N+](=O)[O-])cc2)cc1`?
TRPC4 inh: inactive; TRPC6 activator: inactive; TRPC6 inhibitor: inactive; TRPC4 PAM: inactive; TRPC4 act: inactive

What do the screens show for `COc1ccc2c(c1)c1ncn(CCCN3CCOCC3)c(=O)c1n2C`?
TRPC4 inh: inactive; TRPC6 activator: inactive; TRPC6 inhibitor: inactive; TRPC4 PAM: 13*; TRPC4 act: inactive

How did CC1(C)CC(=O)C/C(=N\NC(=O)CCc2ccc(S(=O)(=O)N3CCOCC3)cc2)C1 do in these assays?
TRPC4 inh: inactive; TRPC6 activator: inactive; TRPC6 inhibitor: inactive; TRPC4 PAM: inactive; TRPC4 act: inactive

Results for COc1ccc(CSC(=N)N)cc1[N+](=O)[O-] ?
TRPC4 inh: inactive; TRPC6 activator: inactive; TRPC6 inhibitor: inactive; TRPC4 PAM: inactive; TRPC4 act: 53*

Results for CCc1ccc(N(C(=O)c2snc(C(N)=O)c2N)C(C(=O)NC2CCCC2)c2ccco2)cc1 (stereo not given) ?
TRPC4 inh: inactive; TRPC6 activator: inactive; TRPC6 inhibitor: inactive; TRPC4 PAM: inactive; TRPC4 act: inactive

Results for NC(=S)N/N=C/c1ccc(-c2cc(Cl)c(Cl)cc2Cl)o1 ?
TRPC4 inh: inactive; TRPC6 activator: inactive; TRPC6 inhibitor: inactive; TRPC4 PAM: inactive; TRPC4 act: inactive

Results for OCCC1CN(Cc2ccc3nsnc3c2)CCN1CCc1ccccc1 (stereo not given) ?
TRPC4 inh: inactive; TRPC6 activator: inactive; TRPC6 inhibitor: inactive; TRPC4 PAM: inactive; TRPC4 act: 43*

How did COc1ccc(C(CNc2ncnc3sc(C)c(C)c23)N(C)C)cc1 (stereo not given) do in these assays?
TRPC4 inh: inactive; TRPC6 activator: inactive; TRPC6 inhibitor: inactive; TRPC4 PAM: inactive; TRPC4 act: 236*

How did CCCn1c(=O)c(C(=O)NNC(=O)c2ccccc2Cl)c(O)c2ccccc21 do in these assays?
TRPC4 inh: inactive; TRPC6 activator: inactive; TRPC6 inhibitor: inactive; TRPC4 PAM: inactive; TRPC4 act: 48*

What do the screens show for `COC(=O)c1ccccc1NC(=O)CN1CCCCC1`?
TRPC4 inh: inactive; TRPC6 activator: inactive; TRPC6 inhibitor: inactive; TRPC4 PAM: inactive; TRPC4 act: inactive

Results for Cc1sc2ncnc(N(C)CCc3ccccn3)c2c1C ?
TRPC4 inh: inactive; TRPC6 activator: inactive; TRPC6 inhibitor: inactive; TRPC4 PAM: inactive; TRPC4 act: 80*

How did COc1ccc(C(CNc2ccc(C(F)(F)F)cn2)N(C)C)cc1OC (stereo not given) do in these assays?
TRPC4 inh: -6*; TRPC6 activator: inactive; TRPC6 inhibitor: inactive; TRPC4 PAM: inactive; TRPC4 act: inactive

Results for O=C(NCc1ccccc1Cl)c1cnc2ccccc2n1 ?
TRPC4 inh: inactive; TRPC6 activator: inactive; TRPC6 inhibitor: inactive; TRPC4 PAM: 56*; TRPC4 act: inactive

Compound activity: PubChem BioAssay, Johns Hopkins Ion Channel Center
